Measured values as given in BindingDB's records for doi:10.1016/j.bmc.2014.05.061 (Academy of Sciences of The Czech Republic, 2014).

Target: Glutamate carboxypeptidase 2 (Homo sapiens, UniProt Q04609)
Assay: Inhibition of human recombinant N-terminal Avi-tagged glutamate carboxypeptidase 2 extracellular domain (44 to 750 amino acids) using pteroyl-di-L-glutamate substrate by HPLC method
In short: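 Avi-GCPII (0.2 ng) in 25 mM Bis-Tris propane, 150 mM NaCl, 0.001% octaethylene glycol monododecyl ether, pH 7.4, preincubated with inhibitor (ten concentrations) 5 min at 37 °C. Reaction started with pteroyl-di-L-glutamate (20 µl of 4 µM stock), run 20 min at 37 °C, stopped with 2-PMPA. Substrate and product separated by isocratic HPLC, detected at 281 nm; IC50 from full curves, Ki mean ± SD, duplicate or triplicate.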

Sequence of Glutamate carboxypeptidase 2 (Q04609 whole entry, the tested form may be a part): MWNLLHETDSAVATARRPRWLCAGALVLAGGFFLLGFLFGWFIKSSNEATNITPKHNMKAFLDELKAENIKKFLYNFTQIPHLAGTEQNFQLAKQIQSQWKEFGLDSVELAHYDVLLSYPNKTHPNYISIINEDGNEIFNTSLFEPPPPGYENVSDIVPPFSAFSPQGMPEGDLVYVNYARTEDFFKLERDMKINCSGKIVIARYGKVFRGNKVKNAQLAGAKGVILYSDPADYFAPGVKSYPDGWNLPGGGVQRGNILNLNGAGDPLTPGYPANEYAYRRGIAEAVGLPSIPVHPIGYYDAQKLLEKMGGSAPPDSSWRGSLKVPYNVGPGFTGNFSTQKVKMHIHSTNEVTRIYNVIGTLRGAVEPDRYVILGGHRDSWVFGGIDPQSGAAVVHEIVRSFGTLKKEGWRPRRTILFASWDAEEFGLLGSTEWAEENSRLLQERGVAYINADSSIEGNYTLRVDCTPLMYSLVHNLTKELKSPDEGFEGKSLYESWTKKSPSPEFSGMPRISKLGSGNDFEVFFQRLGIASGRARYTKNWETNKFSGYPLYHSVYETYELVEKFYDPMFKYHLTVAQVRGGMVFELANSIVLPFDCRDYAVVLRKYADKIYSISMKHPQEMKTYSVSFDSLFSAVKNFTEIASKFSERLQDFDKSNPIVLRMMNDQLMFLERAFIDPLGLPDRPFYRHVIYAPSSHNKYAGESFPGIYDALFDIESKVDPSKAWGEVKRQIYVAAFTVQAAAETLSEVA

Ki: 0.221 nM
SMILES: O=C(O)CC[C@H](NC(=O)N[C@@H](CCCCNC(=O)Nc1ccc(Br)cc1OCCNC(=O)CCOCCOCCOCCOCCOCCOCCOCCOCCOCCOCCOCCOCCNC(=O)CCCC[C@@H]1SC[C@@H]2NC(=O)N[C@@H]21)C(=O)O)C(=O)O
